# This is a sample that favours compounds with a hit; in the whole collection about 3.5% have one here.
# RGS4 pot = RGS4 potentiation or activation | HEK293 M3R/inducible RGS4, carbachol calcium flux Fluo4; stronger effect = lower value | B-score at 10 µM | actives 0.92% (n = 310,000);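 active means B-score of the integrated calcium signal more than 4 SD below the library mean, with starting fluorescence not abnormally high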;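 further: negative B-score means reduced calcium response which marks RGS4 activation or potentiation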
#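 System: HEK293 FlpIn-TREx cells, stable M3R, doxycycline-inducible RGS4. Timing: overnight RGS4 induction, 30 min dye load 37 °C, 20 min compound RT. Also added: carbachol, ECmax concentration. Measured by: Fluo4 fluorescence kinetic imaging of calcium. Evaluation: integrated calcium ratio converted to B score.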
# MrgX1 ag = agonists of human MrgX1 receptor. Q96LB2. MrgX1-HEK293 cells, Fluo-4 calcium fluorescence, agonist mode; stronger effect = higher value. B-score at 10 µM. actives 0.44% (n = 310,000);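 active means calcium response B-score plate-corrected fluorescence ratio at least 3 library SD, with starting fluorescence B-score inside 5 SD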
#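 Test system: HEK293 cells stably expressing human MrgX1 receptor; amount: 15,000 cells per well; doses: compound delivered in addition one of three; times: overnight plating before 1 h dye loading; detection: Fluo-4 NW calcium-flux fluorescence, kinetic read; read-out basis: B-scored fluorescence response ratio; controls: positive and negative controls per plate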
# MrgX1 PAM = human MrgX1 positive allosteric modulation, primary screen; Q96LB2; B-score at 10 µM; MrgX1-HEK293, Fluo-4 calcium flux, FDSS; stronger effect = higher value; actives 0.63% (n = 310,000);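 active means plate-corrected calcium response at least 3 library SD above typical, normal starting fluorescence, not activating the receptor alone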;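 further: compound read alongside a low EC10 to EC30 dose of BAM8-22 agonist; peak minus trough fluorescence over baseline measured at the second addition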
# RGS4 inh = human RGS4 inhibition; P49798; AID 463165; HEK293 M3R/RGS4 inducible, Fluo-4 calcium flux; stronger effect = higher value; triggered by carbachol at its EC20; actives 0.45% (n = 310,000); B-score at 10 µM;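 active means B-score, a plate-corrected calcium signal, over three deviations above library mean, with baseline fluorescence within five deviations of library mean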;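 further: RGS4 expression induced by doxycycline in cells with stable M3 receptor; B-score is computed from the integrated fluorescence ratio over baseline after carbachol; higher B-score means a larger calcium signal and so more RGS4 inhibition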
# Target sequence (P49798 whole entry, looked up): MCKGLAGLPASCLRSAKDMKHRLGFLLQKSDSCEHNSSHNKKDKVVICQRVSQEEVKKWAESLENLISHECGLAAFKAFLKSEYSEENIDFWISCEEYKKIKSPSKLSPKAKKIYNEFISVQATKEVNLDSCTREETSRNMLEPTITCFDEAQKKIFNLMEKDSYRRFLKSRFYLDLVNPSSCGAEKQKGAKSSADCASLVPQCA
# MrgX1 antag = antagonists of human MrgX1 receptor. actives 1.3% (n = 310,000). MRGX1-HEK293 calcium flux, Fluo-4, BAM8-22 antagonism; stronger effect = lower value. B-score at 10 µM. AID 588676;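 active means calcium-response B-score plate-corrected more than 3 library SD below zero, starting fluorescence within 5 deviations, no agonist response on first addition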;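 further: peak minus trough fluorescence over baseline after final BAM8-22 challenge near maximal dose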
# RGS4 block valid = RGS4 inhibitor validation. HEK293 M3R/RGS4, carbachol calcium Fluo-4 fluorescence; carbachol added at its EC20; 0 = buffer wells, 100 = carbachol control. AID 492999. shares compounds with RGS4 inh. calcium response, % at 10 µM. actives 65% (n = 1,700);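 active means duplicate-averaged calcium response above the buffer-only control mean plus 5 SD of those controls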;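 further: integrated fluorescence ratio F max minus min over baseline F0; higher response in RGS4-induced cells means RGS4 inhibition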
# M3R Ca ctr = checks RGS4 inhibitor effects in non-induced HEK293 M3R cells; shares compounds with RGS4 inh; carbachol calcium Fluo-4; submaximal (EC20) carbachol stimulus; buffer wells 0%, carbachol control wells 100%; activity (percent), % at 10 µM; actives 20% (n = 1,900); AID 493000; call rule not given here;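 further: RGS4 induction absent so cells express M3R without RGS4; higher means more calcium signal and flags a non-specific hit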
# RGS4 inh ctr2 = signal in non-induced cells without carbachol, RGS4 inhibitor counter-screen | shares compounds with RGS4 inh | HEK293 M3R/RGS4 non-induced, Fluo-4 calcium, no carbachol; normalised: buffer wells 0%, carbachol wells 100% | calcium response (agonist-mode artifact), % at 10 µM | actives 22% (n = 1,900);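 active means duplicate-averaged calcium rise in uninduced cells above buffer wells' mean plus 5 SD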
# A number is an active result; - = inactive; . = no result given.
SMILES,RGS4 pot,MrgX1 ag,MrgX1 PAM,RGS4 inh,MrgX1 antag,RGS4 block valid,M3R Ca ctr,RGS4 inh ctr2
Cc1nc(-c2cccc(NC(=O)c3cccs3)c2)cs1,-,-,-,-,-,.,.,.
Cc1cccc(NC(=S)NNC(=O)c2csc3c2CCCC3)c1,-,-,-,6.2,-,20%,54%,-
Cc1ccccc1OCc1nnc(SCC(=O)Nc2ccc3c(c2)oc2ccccc23)n1C,-,-,-,5.1,-,14%,-,-
COc1ccc(CCNC(=O)C(=O)NCC2OCCN2S(=O)(=O)c2ccc(Cl)cc2)cc1OC (configuration not stated),-,-,-,-,-,.,.,.
CC1CCN(CCCCOc2ccc(Cl)cc2)CC1,-,-,-,-,-,.,.,.
CCN(CC)CCN(Cc1cc2cc3c(cc2[nH]c1=O)OCCO3)C(=S)NCCCOC,-,-,-,-,-,-,-,-
CC(C)Sc1cc(N2CCCC2)nc(-c2ccccc2)n1,-,-,-,6.2,-,23%,51%,-
CC(CC(=O)Nc1ccc(S(=O)(=O)Nc2ncccn2)cc1)c1ccccc1 (configuration not stated),-,-,-,-,-,-,-,-
CCCCNC(=S)N(CCCO)Cc1cc2cc3c(cc2[nH]c1=O)OCCO3,-,-,-,-,-,.,.,.
CCOc1cc(/C=C2\C(=O)ON=C2c2ccccc2)ccc1OC,-,-,-,25,-,32%,-,50%
Oc1c(Br)cc(Br)cc1C=Nc1ccc2c(c1)OCO2,-,-,-,-,-,-,-,48%
Cc1c(OCC(=O)N[C@@H](Cc2ccccc2)C(=O)O)ccc2c3c(c(=O)oc12)CCC3,-,-,-,-,-,-,-,-
CCn1c2ccccc2c2cc(/C=N/NC(=O)c3cc(O)cc(O)c3)ccc21,-,-,-,9,-,42%,31%,-
C/C(CC(=O)NC1CCCCC1)=N\NC(=O)Cc1ccc(-c2ccccc2)cc1,-,-,-,-,-,.,.,.
CC1=C(C#N)c2nc(N)c(C#N)c(C)c2/C1=C\c1ccc(-c2ccccc2C(=O)O)o1,-,.,.,5.64,.,23.5%,32.5%,-
CC(=O)Nc1cc2c(cc1Br)OCCO2,-,-,-,-,-,.,.,.
Nc1cccc(C(=O)OCC(=O)Nc2cccc3c2C(=O)c2ccccc2C3=O)c1,-,-,-,4.93,-,5.0%,-,13.5%
Oc1ccc(N=C/C=C/c2cccc(Br)c2)cc1-c1nc2ccccc2s1,-,-,-,8.6,-,-,-,-
COc1cccc(C(=O)Nc2ccc(NC(C)=O)cc2)c1,-,-,-,-,-,.,.,.
COCCCNC(=O)CN1C(=O)COc2ccc(S(=O)(=O)N3CCOCC3)cc21,-,-,-,-,-,-,-,-
CC1CCCCN1Cc1c(O)ccc2c(=O)c(-c3nc4ccccc4s3)c(N)oc12 (configuration not stated),-,-,-,12,-,10%,-,-
C=CCOc1ccc(C(=O)/C=C2/C(=O)Nc3ccccc32)cc1,-,-,-,4.72,-,14.0%,37.0%,-
COc1cc(/C=N/NC(=O)c2ccccn2)ccc1OC(=O)c1ccc(Br)cc1,-,-,-,-,-,.,.,.
CCOC(=O)/C(=C/c1ccc(OC(=O)c2ccccc2)cc1)C(C)=O,-,-,-,-,-,.,-,8.5%
COc1ccc(C2NC(=S)NC(C)=C2C(=O)c2ccccc2)cc1OC (configuration not stated),-,-,-,-,-,.,.,.
COc1ccc(-c2csc(/C(C#N)=C\c3ccc(OC)c([N+](=O)[O-])c3)n2)cc1,-,-,-,-,-,.,.,.
c1ccc(-c2[nH]ncc2CN2CCc3ccccc3C2)cc1,-,-,-,-,-,.,.,.
